Experiments:
Enterococcus faecium [1] = experiment: Antibacterial activity against vancomycin-resistant Enterococcus faecium 50901530 after 24 hrs by microdilution method; type: functional; details: Enterococcus faecium, 50901530, 24 h
Staphylococcus aureus [2] = experiment: Antibacterial activity against Staphylococcus aureus clinical isolate after 24 hrs by microdilution method; type: functional
Staphylococcus aureus [3] = experiment: Antibacterial activity against methicillin resistant Staphylococcus aureus clinical isolate 85/2082 after 24 hrs by microdilution method; type: functional; details: isolate 85/2082, 24 h
[4] = system: Corynebacterium glutamicum; experiment: Antibacterial activity against Corynebacterium glutamicum ATCC 13032 after 48 hrs by microdilution method; type: functional; details: ATCC 13032, 48 h
Pseudomonas aeruginosa [5] = experiment: Antibacterial activity against multi-drug resistant/VIM-2 producing Pseudomonas aeruginosa K34-7 after 24 hrs by microdilution method; type: functional; details: K34-7, 24 h
Acinetobacter baumannii [6] = experiment: Antibacterial activity against multi-drug resistant/OXA-58 producing Acinetobacter baumannii K12-21 after 24 hrs by microdilution method; type: functional; details: K12-21, 24 h
Acinetobacter baumannii [7] = experiment: Antibacterial activity against multi-drug resistant/OXA-24 producing Acinetobacter baumannii K55-13 after 24 hrs by microdilution method; type: functional; details: K55-13, 24 h
Klebsiella pneumoniae [8] = experiment: Antibacterial activity against multi-drug resistant/VIM1 producing Klebsiella pneumoniae 50667959 after 24 hrs by microdilution method; type: functional; details: Klebsiella pneumoniae, 50667959, 24 h
Acinetobacter baumannii [9] = experiment: Antibacterial activity against multi-drug resistant/OXA-23 producing Acinetobacter baumannii K47-42 after 24 hrs by microdilution method; type: functional; details: K47-42, 24 h
Escherichia coli [10] = experiment: Antibacterial activity against multi-drug resistant/NDM-1 producing Escherichia coli 50676002 after 24 hrs by microdilution method; type: functional; details: Escherichia coli, 50676002, 24 h
Enterococcus faecium [11] = experiment: Antibacterial activity against vancomycin-resistant Enterococcus faecium K36-18 after 24 hrs by microdilution method; type: functional; details: K36-18, 24 h
Escherichia coli [12] = experiment: Antibacterial activity against multi-drug resistant/VIM-29 producing Escherichia coli 50639799 after 24 hrs by microdilution method; type: functional; details: Escherichia coli, 50639799, 24 h
Escherichia coli [13] = experiment: Antibacterial activity against Escherichia coli ATCC 25922 after 48 hrs by microdilution method; type: functional; details: ATCC 25922, 48 h
Pseudomonas aeruginosa [14] = experiment: Antibacterial activity against multi-drug resistant/VIM producing Pseudomonas aeruginosa 50692520 after 24 hrs by microdilution method; type: functional; details: Pseudomonas aeruginosa, 50692520, 24 h
Klebsiella pneumoniae [15] = experiment: Antibacterial activity against multi-drug resistant/OXA-245 producing Klebsiella pneumoniae 50625602 after 24 hrs by microdilution method; type: functional; details: Klebsiella pneumoniae, 50625602, 24 h
[16] = Selectivity index, ratio of hemolytic EC50 for human RBC to MIC for Staphylococcus aureus ATCC 9144
Staphylococcus aureus [17] = experiment: Antibacterial activity against Staphylococcus aureus ATCC 9144 after 48 hrs by microdilution method; type: functional; details: ATCC 9144, 48 h
Pseudomonas aeruginosa [18] = experiment: Antibacterial activity against Pseudomonas aeruginosa PAO1 DSM 19880 (ATCC 15692) after 48 hrs by microdilution method; type: functional
Enterococcus faecium [19] = experiment: Antibacterial activity against vancomycin-resistant Enterococcus faecium 50673722 after 24 hrs by microdilution method; type: functional; details: Enterococcus faecium, 50673722, 24 h
Pseudomonas aeruginosa [20] = experiment: Antibacterial activity against multi-drug resistant/VIM-4 producing Pseudomonas aeruginosa K34-73 after 24 hrs by microdilution method; type: functional; details: K34-73, 24 h
Staphylococcus aureus [21] = experiment: Antibacterial activity against methicillin resistant Staphylococcus aureus NCTC 10442 after 24 hrs by microdilution method; type: functional; details: NCTC 10442, 24 h
Enterococcus faecium [22] = experiment: Antibacterial activity against vancomycin-resistant Enterococcus faecium 50758899 after 24 hrs by microdilution method; type: functional; details: Enterococcus faecium, 50758899, 24 h
Enterococcus faecium [23] = experiment: Antibacterial activity against vancomycin-resistant Enterococcus faecium TUH50-22 after 24 hrs by microdilution method; type: functional; details: TUH50-22, 24 h
Staphylococcus aureus [24] = experiment: Antibacterial activity against methicillin resistant Staphylococcus aureus clinical isolate WIS after 24 hrs by microdilution method; type: functional
Staphylococcus aureus [25] = experiment: Antibacterial activity against methicillin resistant Staphylococcus aureus IHT 99040 after 24 hrs by microdilution method; type: functional; details: IHT 99040, 24 h
Staphylococcus aureus [26] = experiment: Antibacterial activity against methicillin resistant Staphylococcus aureus N315 after 24 hrs by microdilution method; type: functional; details: N315, 24 h
Escherichia coli [27] = experiment: Antibacterial activity against multi-drug resistant/NDM-1 producing Escherichia coli 50739822 after 24 hrs by microdilution method; type: functional; details: Escherichia coli, 50739822, 24 h
Acinetobacter baumannii [28] = experiment: Antibacterial activity against multi-drug resistant/OXA-23 producing Acinetobacter baumannii K44-35 after 24 hrs by microdilution method; type: functional; details: K44-35, 24 h
Escherichia coli [29] = experiment: Antibacterial activity against multi-drug resistant/IMP-26 producing Escherichia coli 50857972 after 24 hrs by microdilution method; type: functional; details: Escherichia coli, 50857972, 24 h
Pseudomonas aeruginosa [30] = experiment: Antibacterial activity against Pseudomonas aeruginosa clinical isolate after 24 hrs by microdilution method; type: functional
Pseudomonas aeruginosa [31] = experiment: Antibacterial activity against multi-drug resistant/IMP-14 producing Pseudomonas aeruginosa K44-24 after 24 hrs by microdilution method; type: functional; details: K44-24, 24 h
Escherichia coli [32] = experiment: Antibacterial activity against Escherichia coli clinical isolate after 24 hrs by microdilution method; type: functional
[33] = Antibacterial activity against methicillin-resistant Staphylococcus epidermidis RP62A CCUG 31568 (ATCC 35984) after 48 hrs by microdilution method; type: functional
How it was run: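 Broth microdilution MIC against the reference-strain panel. Compounds were supplied as HCl salts for aqueous solubility in the test medium. Precipitation in the test buffer is flagged at higher concentrations.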

Enterococcus sp. = experiment: Antibacterial activity against Enterococcus sp. clinical isolate after 24 hrs by microdilution method; type: functional
Klebsiella pneumoniae [34] = experiment: Antibacterial activity against multi-drug resistant/NDM1 producing Klebsiella pneumoniae K66-45 after 24 hrs by microdilution method; type: functional; details: K66-45, 24 h
Klebsiella pneumoniae [35] = experiment: Antibacterial activity against multi-drug resistant/NDM1/OXA-181 producing Klebsiella pneumoniae 50531633 after 24 hrs by microdilution method; type: functional; details: Klebsiella pneumoniae, 50531633, 24 h
[36] = Hemolytic activity in human RBC after 1 hr; type: ADME, cell-based; details: Erythrocyte
Klebsiella pneumoniae [37] = experiment: Antibacterial activity against multi-drug resistant/KPC-2 producing Klebsiella pneumoniae K47-25 after 24 hrs by microdilution method; type: functional; details: K47-25, 24 h
Acinetobacter baumannii [38] = experiment: Antibacterial activity against multi-drug resistant/OXA-23 producing Acinetobacter baumannii K63-58 after 24 hrs by microdilution method; type: functional; details: K63-58, 24 h
Pseudomonas aeruginosa [39] = experiment: Antibacterial activity against multi-drug resistant/NDM1 producing Pseudomonas aeruginosa 50692172 after 24 hrs by microdilution method; type: functional; details: Pseudomonas aeruginosa, 50692172, 24 h
Bacillus subtilis = experiment: Antibacterial activity against Bacillus subtilis 168 ATCC 23857 after 48 hrs by microdilution method; type: functional; details: subsp. subtilis str. 168 ATCC 23857, 48 h
Escherichia coli [40] = experiment: Antibacterial activity against multi-drug resistant/OXA-48 producing Escherichia coli 50579417 after 24 hrs by microdilution method; type: functional; details: Escherichia coli, 50579417, 24 h
Klebsiella pneumoniae [41] = experiment: Antibacterial activity against Klebsiella pneumoniae clinical isolate after 24 hrs by microdilution method; type: functional
[42] = Aqueous solubility of the compound; type: physicochemical; details: buffer
[43] = Hemolytic activity in human RBC at 64 ug/ml after 1 hr relative to control; type: ADME, cell-based, Erythrocyte; details: red blood cells (RBC), read-out: Activity

CC(C)(C)c1cc(C(=O)Nc2ccccc2C(=O)NCCNC(=N)N)cc(C(C)(C)C)c1.Cl
2 µg/mL: MIC (Staphylococcus aureus [2]) | MIC90 (Staphylococcus aureus [2]) | MIC [33]
4 µg/mL: MIC (Enterococcus faecium [1]) | MIC (Staphylococcus aureus [3]) | MIC (Staphylococcus aureus [21]) | MIC (Enterococcus faecium [23]) | MIC (Staphylococcus aureus [24]) | MIC (Staphylococcus aureus [26]) | MIC90 (Enterococcus sp.)
8 µg/mL: MIC (Enterococcus faecium [11]) | MIC (Escherichia coli [13]) | MIC (Enterococcus faecium [19]) | MIC (Enterococcus faecium [22]) | MIC (Escherichia coli [32]) | MIC90 (Escherichia coli [32]) | MIC (Enterococcus sp.)
16 µg/mL: MIC (Acinetobacter baumannii [9]) | MIC (Escherichia coli [12]) | MIC (Klebsiella pneumoniae [15]) | MIC (Pseudomonas aeruginosa [18]) | MIC (Acinetobacter baumannii [28]) | MIC (Escherichia coli [29]) | MIC (Pseudomonas aeruginosa [30]) | MIC (Klebsiella pneumoniae [35]) | MIC (Klebsiella pneumoniae [41]) | MIC90 (Klebsiella pneumoniae [41])
> 32 µg/mL: MIC (Pseudomonas aeruginosa [5]) | MIC (Escherichia coli [10]) | MIC (Pseudomonas aeruginosa [20]) | MIC (Pseudomonas aeruginosa [31])
0.5 µg/mL: MIC [4]
32 µg/mL: MIC (Acinetobacter baumannii [6]) | MIC (Acinetobacter baumannii [7]) | MIC (Klebsiella pneumoniae [8]) | MIC (Pseudomonas aeruginosa [14]) | MIC (Escherichia coli [27]) | MIC90 (Pseudomonas aeruginosa [30]) | MIC (Klebsiella pneumoniae [34]) | MIC (Klebsiella pneumoniae [37]) | MIC (Acinetobacter baumannii [38]) | MIC (Pseudomonas aeruginosa [39]) | MIC (Escherichia coli [40])
37 µg/mL: EC50 [36]
> 4 µg/mL: MIC (Staphylococcus aureus [25])
1 µg/mL: MIC (Staphylococcus aureus [17]) | MIC (Bacillus subtilis)
37: Selectivity Index [16]

CC(C)(C)c1cc(C(=O)Nc2cccc(C(=O)NCCNC(=N)N)c2)cc(C(C)(C)C)c1.Cl
4 µg/mL: MIC (Staphylococcus aureus [2]) | MIC90 (Staphylococcus aureus [2]) | MIC (Staphylococcus aureus [17]) | MIC [33] | MIC (Bacillus subtilis)
8 µg/mL: MIC (Enterococcus faecium [1]) | MIC (Staphylococcus aureus [3]) | MIC (Enterococcus faecium [11]) | MIC (Escherichia coli [13]) | MIC (Pseudomonas aeruginosa [18]) | MIC (Enterococcus faecium [19]) | MIC (Staphylococcus aureus [21]) | MIC (Enterococcus faecium [22]) | MIC (Enterococcus faecium [23]) | MIC (Staphylococcus aureus [24]) | MIC (Staphylococcus aureus [26]) | MIC (Pseudomonas aeruginosa [30]) | MIC90 (Enterococcus sp.)
16 µg/mL: MIC (Pseudomonas aeruginosa [5]) | MIC (Klebsiella pneumoniae [8]) | MIC (Escherichia coli [10]) | MIC (Escherichia coli [12]) | MIC (Pseudomonas aeruginosa [14]) | MIC (Klebsiella pneumoniae [15]) | MIC (Escherichia coli [29]) | MIC90 (Pseudomonas aeruginosa [30]) | MIC (Pseudomonas aeruginosa [31]) | MIC (Escherichia coli [32]) | MIC90 (Escherichia coli [32]) | MIC (Enterococcus sp.) | MIC (Klebsiella pneumoniae [34]) | MIC (Klebsiella pneumoniae [35]) | MIC (Pseudomonas aeruginosa [39]) | MIC (Klebsiella pneumoniae [41]) | MIC90 (Klebsiella pneumoniae [41])
37 µg/mL: EC50 [36]
9.3: Selectivity Index [16]
32 µg/mL: MIC (Acinetobacter baumannii [6]) | MIC (Acinetobacter baumannii [9]) | MIC (Escherichia coli [27]) | MIC (Acinetobacter baumannii [28]) | MIC (Acinetobacter baumannii [38]) | MIC (Escherichia coli [40])
2 µg/mL: MIC [4]
> 8 µg/mL: MIC (Staphylococcus aureus [25])
> 32 µg/mL: MIC (Acinetobacter baumannii [7]) | MIC (Pseudomonas aeruginosa [20]) | MIC (Klebsiella pneumoniae [37])

CC(C)(C)c1cc(C(=O)Nc2ccc(CC(=O)NCCNC(=N)N)cc2)cc(C(C)(C)C)c1.Cl
Insoluble: solubility [42]
16 µg/mL: MIC (Escherichia coli [13]) | MIC (Pseudomonas aeruginosa [18])
35%: hemolysis at 1 h, 64 ug/ml [43]
> 64 µg/mL: EC50 [36]
4 µg/mL: MIC (Staphylococcus aureus [17]) | MIC [33] | MIC (Bacillus subtilis)
2 µg/mL: MIC [4]
> 16: Selectivity Index [16]

— ChEMBL document CHEMBL3862007, “Synthesis and antimicrobial activity of small cationic amphipathic aminobenzamide marine natural product mimics and evaluation of relevance against clinical isolates including ESBL-CARBA producing multi-resistant bacteria” (Bioorg Med Chem, 2016)
